The values that follow come from ChEMBL document CHEMBL4513216, “Probing the Open Global Health Chemical Diversity Library for Multistage-Active Starting Points for Next-Generation Antimalarials” (ACS Infect Dis, 2020).

The series in a line: Toxicity liver stage against HepG2, at 10uM. Also noted: test concentration 10 uM, cell line HepG2-A16-CD81EGFP. The series is classed as cell-based. The conditions noted are these: human, HepG2-A16-CD81EGFP cells; read-out: INHIBITION
The method, boiled down:
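Uninfected HepG2-A16-CD81EGFP cells, 3 × 10^3 per well, 1536-well, plated on prespotted compound at 10 μM final, parasite-free screening media added to match infected plates; puromycin 10 μM positive, DMSO 0.5% negative; run in parallel with 48 h PbLuc assay at 37 °C, 5% CO2; viability by CellTiter-Glo luminescence, normalized to controls.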
For `Cc1c(C(=O)O)sc2nc(C(F)(F)F)ccc12`, the cytotoxicity at 10 µM came out at 1.5%.

As for `CN1CCOC[C@H]1c1nc(-c2ccc(F)cc2F)c[nH]1`, the cytotoxicity at 10 µM is -5.66%.

For `COCCNC(=O)c1cccnc1Oc1ccc(Cl)cc1`, the cytotoxicity at 10 µM was determined as 6.99%.

In the case of `Cc1nc(C(=O)Nc2cccnc2)c(C(C)C)s1`, the cytotoxicity at 10 µM is -2.36%.

As for `CC(C)CNC(=O)C1CC(=O)N(c2n[nH]c3ccccc23)C1` (stereo unspecified), the cytotoxicity at 10 µM is -11.6%.

With `Cc1cc(C(=O)N2CC[C@@H]3CN(C)S(=O)(=O)[C@@H]3CC2)no1`, the cytotoxicity at 10 µM is -7.55%.

For the compound `CCC(=O)N1CCC2(CC1)CC(CC(=O)NC1CC1)c1ccccc1O2` (stereo unspecified), the cytotoxicity at 10 µM was 2.64%.

As for `O=C1COC2(CCN(Cc3ccco3)CC2)CN1Cc1cccnc1`, the cytotoxicity at 10 µM was -4.25%.

As to `O=C(c1ccno1)N1CC2(CCC(C(=O)N3CCCC3)O2)C1` (stereo unspecified), the cytotoxicity at 10 µM is -157%.

For the compound `Cc1ccc(CN2CC[C@H]3C(=O)N(c4cccnc4)CCO[C@H]3C2)o1`, the cytotoxicity at 10 µM stood at 7.8%.

Take `COCC1c2nnn(CC3CC3)c2CCN1C(=O)c1cc(C)[nH]c1C` (stereo unspecified): the cytotoxicity at 10 µM is -140%.

In the case of `Cc1noc(C)c1CN1CC2(CCN(C(=O)c3cc[nH]n3)C2)CC1=O` (stereo unspecified), the cytotoxicity at 10 µM amounted to 12.2%.

Take `Cc1nc(CN2CCO[C@H]3CN(C(=O)c4ccncc4)C[C@H]32)cs1`: the cytotoxicity at 10 µM was -146%.

With `O=C(O)C1CCN(C(=O)CCn2ccc3cc(Br)ccc32)CC1`, the cytotoxicity at 10 µM came to 15.5%.

For the compound `Cc1cccc(-c2cc(C(=O)O)sn2)c1`, the cytotoxicity at 10 µM is -0.475%.

Regarding `CS(=O)(=O)N1CCC(Oc2cnccn2)CC1`, the cytotoxicity at 10 µM came out at 0.097%.

For `Cn1cc(C2CC(=O)NC23CCN(c2ncc(F)cn2)CC3)cn1` (stereo unspecified), the cytotoxicity at 10 µM was -5.39%.

Regarding `CCn1nc(C)c(NC(=O)c2cc(NC(=O)C(C)C)n(C)n2)c1C`, the cytotoxicity at 10 µM was 0.568%.

For `Cc1nc(C(Cc2ccsc2)NC(=O)CCN2CCOCC2)sc1C` (stereo unspecified), the cytotoxicity at 10 µM worked out at 7.04%.

In the case of `O=C(Cc1ccccc1)N1CCC(c2nnc(-c3ccccn3)o2)CC1`, the cytotoxicity at 10 µM came out at 2.83%.

For the compound `C[C@]1(O)CCN(Cc2ncccc2F)C[C@@H]1Oc1ccccc1`, the cytotoxicity at 10 µM is -21.4%.

Take `Cc1cc2c(=O)n3c(nc2s1)CCN(C(=O)c1cnn(C)c1)CC3`: the cytotoxicity at 10 µM is -1.94%.

Regarding `Cc1cccc(C(=O)NCCS(=O)(=O)Cc2ccccc2)c1`, the cytotoxicity at 10 µM is -7.43%.

Take `CN1CCOC(CNCc2cnc(C(C)(C)C)s2)C1` (stereo unspecified): the cytotoxicity at 10 µM is -2.87%.

For `Cc1nc(C)c(C(=O)N2CCc3ccc(F)cc3C2C)o1` (stereo unspecified), the cytotoxicity at 10 µM was -1.65%.

For `Cc1nc(C)n(CC2CCCN2c2ncnc3sc(C)c(C)c23)n1` (stereo unspecified), the cytotoxicity at 10 µM was determined as 21.4%.

For the compound `Cn1cc(N2CCN(c3ccc(C#N)c(Cl)c3)CC2=O)cn1`, the cytotoxicity at 10 µM is -3.81%.

On to `N#Cc1ccc(CN2CCC(CN3CCOCC3)C2)cc1` (stereo unspecified), for which the cytotoxicity at 10 µM is -7.01%.

Turning to `N#CC1(NC(=O)c2c(F)ccc(OC(F)F)c2F)CCOCC1`, the cytotoxicity at 10 µM is -8.29%.

As to `O=C(NCCCN1CCOCC1)C(OC1CCCC1)c1ccccc1` (stereo unspecified), the cytotoxicity at 10 µM was -5.95%.

Regarding `CC(C)(C)[S+]([O-])CCNC(=O)c1csc(NC2CC2)n1` (stereo unspecified), the cytotoxicity at 10 µM was determined as 13.4%.

As for `O=C(NCCNC(=O)c1ccc(Cl)cc1)NCCn1cccc1`, the cytotoxicity at 10 µM was found to be 5.95%.

As for `CC(=O)c1c(F)cccc1NC1CCN(S(=O)(=O)C2CC2)CC1`, the cytotoxicity at 10 µM was found to be 12.5%.

With `CN1CCN(C(=O)NCCNc2ncccn2)Cc2ccccc21`, the cytotoxicity at 10 µM was -4.47%.

Take `CC(NC(=O)NCCCn1cccn1)c1ccccn1` (stereo unspecified): the cytotoxicity at 10 µM is -11.5%.

As to `O=C(CCNS(=O)(=O)c1ccc(Cl)cc1)NCc1ccoc1`, the cytotoxicity at 10 µM was -11.8%.

`CCN(Cc1nc2c(cnn2C)c(=O)[nH]1)c1ccccc1C`: the cytotoxicity at 10 µM is 2.78%.

For the compound `CN(Cc1ccncc1)C(=O)c1ccc(F)c(NS(C)(=O)=O)c1`, the cytotoxicity at 10 µM is -0.453%.

`O=C(CNc1cc2c(cc1Br)OCCO2)NC1CCS(=O)(=O)C1` (stereo unspecified): the cytotoxicity at 10 µM was 6.43%.

Turning to `N#Cc1cc(N2CCC(CS(N)(=O)=O)CC2)nc2ccccc12`, the cytotoxicity at 10 µM is -6.03%.

With `COCCN(Cc1ccco1)Cc1nc(-c2ccccc2C)no1`, the cytotoxicity at 10 µM was 6.72%.

Turning to `COCCN(c1ccncc1)S(=O)(=O)c1cc(C)c(F)cc1F`, the cytotoxicity at 10 µM was -6.54%.

Regarding `CCS(=O)(=O)CC(=O)Nc1cccc2c1CN(CC(C)C)C2`, the cytotoxicity at 10 µM is 2.25%.

Turning to `CS(=O)(=O)N(Cc1ccon1)c1cccc(Br)c1`, the cytotoxicity at 10 µM was found to be 7.57%.

For the compound `Cc1oc(-c2cccs2)nc1C(=O)N(C)C1(C#N)CCC1`, the cytotoxicity at 10 µM turned out to be 5.09%.

For `CC(O)CN1CCC(CN(C)Cc2ccc(C#N)cc2F)CC1` (stereo unspecified), the cytotoxicity at 10 µM was -1.87%.

For the compound `COc1ccccc1NC(=O)NCCCC(=O)Nc1cn[nH]c1`, the cytotoxicity at 10 µM is -9.55%.

With `Cc1[nH]ncc1C(=O)N(CC(C)C)CC(O)c1ccc(F)cc1` (stereo unspecified), the cytotoxicity at 10 µM was -1.61%.

In the case of `Cc1nc(S(=O)(=O)N2CCSC3(CCCCC3)C2)cn1C`, the cytotoxicity at 10 µM was -9.2%.

Regarding `COC(C)(C)c1noc(C2(C#N)CCCC2)n1`, the cytotoxicity at 10 µM is -5.11%.

Take `CCCNC(=O)NC(=O)CNc1c(F)cccc1N1CCCC1`: the cytotoxicity at 10 µM worked out at 0.266%.

As to `COc1ccccc1N(C)Cc1nc2c(cnn2C)c(=O)[nH]1`, the cytotoxicity at 10 µM was -8.48%.

Regarding `COc1ncccc1C(=O)N1CCn2c(COCC3CC3)cnc2C1C` (stereo unspecified), the cytotoxicity at 10 µM is -1.03%.

`CN1CCN(C(=O)N2CC[C@@](O)(c3ccccc3)[C@H]3CCCC[C@@H]32)CC1`: the cytotoxicity at 10 µM is -9.67%.

Regarding `CC(C)N(CCO)C(=O)C1CCC(=O)N(Cc2ccc(Cl)cc2)C1` (stereo unspecified), the cytotoxicity at 10 µM was -4.9%.

Regarding `NCCO[C@H]1C[C@@H](O)C12CCN(C(=O)COc1cccc(Cl)c1)CC2`, the cytotoxicity at 10 µM is -4.32%.

Regarding `CCN1CCC(c2nnc(CN3CCCC3)n2C2CC2)CC1`, the cytotoxicity at 10 µM is -7.3%.

For `CCC(=O)N1CCc2[nH]cnc2C12CCN(CC1CCOC1)CC2` (stereo unspecified), the cytotoxicity at 10 µM is -0.264%.

Consider `Cc1nn(C)c2nc(N3CCCCC3c3ccc(F)cc3)sc12` (stereo unspecified), for which the cytotoxicity at 10 µM was -7.88%.

For `CN(Cc1cc(C(C)(C)C)n[nH]1)C(=O)c1cn2ccsc2n1`, the cytotoxicity at 10 µM is -12.6%.

For the compound `Cc1nc(N(C)C)nc(N2CCC3(CC2)CNC(=O)O3)c1C`, the cytotoxicity at 10 µM came to 14.9%.

Regarding `CN(C)Cc1nnc(C2CCN(c3ncccn3)CC2)n1C1CC1`, the cytotoxicity at 10 µM is -1.26%.

Take `CCn1c(N)nc2cc(C(=O)NCCc3nnc(C)s3)cnc21`: the cytotoxicity at 10 µM was -2.46%.

As for `Cc1ccc2cc(C3(O)CCN(C)CC3)ccc2n1`, the cytotoxicity at 10 µM was -0.432%.

Regarding `COc1nc2c(cc1C(=O)N(C)Cc1noc3c1CCCC3)CCC2`, the cytotoxicity at 10 µM came to 0.224%.

In the case of `O=C(c1ncccc1O)N1CCc2c(nc(-c3ccncc3)[nH]c2=O)C1`, the cytotoxicity at 10 µM is -0.918%.

Turning to `CN(CC(=O)N1CCOCC(CO)C1)Cc1ccc(F)cc1` (stereo unspecified), the cytotoxicity at 10 µM is -2.82%.

On to `COc1ccc2c(C)c(C(=O)N3CCC(NC(C)=O)C3)oc2c1` (stereo unspecified), for which the cytotoxicity at 10 µM was found to be 7.72%.

On to `CC(C)N(C)S(=O)(=O)c1ccc2c(c1)CCN(C(=O)c1ccccn1)C2`, for which the cytotoxicity at 10 µM was found to be 10.3%.

For the compound `COc1ccc(C(=O)N2CCC(C3CCN(c4ncccn4)CC3)C2)o1` (stereo unspecified), the cytotoxicity at 10 µM is -12.5%.

In the case of `CN(Cc1ccc2nsnc2c1)C(=O)CCc1cc2n(n1)CCCNC2`, the cytotoxicity at 10 µM is -4.62%.

`O=C(O)C1(O)CCN(c2ccc3cccc(Cl)c3n2)CC1`: the cytotoxicity at 10 µM came out at 4.57%.

As to `O=C(c1cccnc1N1CCCCC1)N1CCCC(n2cccn2)C1` (stereo unspecified), the cytotoxicity at 10 µM is -0.438%.

In the case of `COc1ncccc1CNC(=O)c1cnccn1`, the cytotoxicity at 10 µM is -8.77%.

On to `CC(C)(C)NC(=O)CCOc1cccc(F)c1`, for which the cytotoxicity at 10 µM is -4.95%.

`CSC(C)C(=O)NCc1ccnc(N2CCN(C)CC2)c1` (stereo unspecified): the cytotoxicity at 10 µM is -15.3%.

On to `CN(C)c1ccc(CNC(=O)NCCc2cccs2)cn1`, for which the cytotoxicity at 10 µM is -2.8%.

In the case of `Cc1cn2nc(N3CCCC3Cn3cccn3)sc2n1` (stereo unspecified), the cytotoxicity at 10 µM is -18.1%.

Take `Cc1ccc(N2CCCC(NCc3ccc(Cl)o3)C2)nn1` (stereo unspecified): the cytotoxicity at 10 µM was -6.83%.

As for `CN(Cc1ccc(-n2ccnc2)cc1)CC1CCCN1c1cccnn1` (stereo unspecified), the cytotoxicity at 10 µM was -6.21%.

As for `Cc1nc2c(c(C)c1CC(=O)NCc1ccc(F)cc1)c(=O)[nH]n2C`, the cytotoxicity at 10 µM was -15.9%.

As to `CC(=O)N(Cc1ncc(C)o1)C1CCN(Cc2csc(C)n2)C1` (stereo unspecified), the cytotoxicity at 10 µM is -15.8%.

As to `CC(C)c1nccn1C1CCCN(C(=O)c2ccsc2)C1` (stereo unspecified), the cytotoxicity at 10 µM was -5.2%.

In the case of `CC(C)c1nnc2n1CCN(C(=O)c1ccc(Cn3cccc3)cc1)C2`, the cytotoxicity at 10 µM was -4.28%.

In the case of `Cc1cc(C)n(C2CCCN(C(=O)c3ccn(C)c(=O)c3)C2)n1` (stereo unspecified), the cytotoxicity at 10 µM was -5.72%.

For the compound `O=C(Cc1ccc2c(c1)OCO2)N1CCN(c2cnccn2)CC1`, the cytotoxicity at 10 µM was -5.51%.

With `CS(=O)(=O)N1CCC2(CCCN(Cc3ccccn3)C2)C1` (stereo unspecified), the cytotoxicity at 10 µM is -148%.

Consider `O=C(C[C@@H]1COC[C@H]2CN(Cc3cccnc3)C[C@@H]12)N1CCCC1`, for which the cytotoxicity at 10 µM was -128%.

Consider `Cc1cccc(N2CCc3ncnc(C4CC4)c3CC2)n1`, for which the cytotoxicity at 10 µM is -148%.

Regarding `CCn1ncc2c1CN(C(=O)c1cc(C)oc1C)CC2COC` (stereo unspecified), the cytotoxicity at 10 µM came out at 13%.

Consider `Cc1nc(CN2CCOCC3(CCN(c4cnccn4)CC3)C2)cs1`, for which the cytotoxicity at 10 µM came to 7.37%.

For the compound `COc1ccc(C[C@H]2CN(C(=O)c3ccc(C)nc3)CC[C@@H]2OC)cc1`, the cytotoxicity at 10 µM was 4.76%.

As to `Cc1ccc(CN2C[C@H](C(=O)N3CCCCO3)[C@@H]3CCO[C@@H]3C2)o1`, the cytotoxicity at 10 µM amounted to 9.46%.

With `Cc1nc(CN2C[C@@H]3CN(c4ncccn4)C[C@@H]3C2=O)cs1`, the cytotoxicity at 10 µM amounted to 5.16%.

For the compound `COCc1nn(C(C)C)c2c1CCN(Cc1nccs1)C2`, the cytotoxicity at 10 µM amounted to 8.42%.

With `O=C([C@@H]1COC[C@H]2CN(c3ccncn3)C[C@H]21)N1CCCCO1`, the cytotoxicity at 10 µM is -132%.
